Data taken from ChEMBL document CHEMBL1155615, “Bioactive saponins from Swartzia schomburgkii from the suriname rainforest” (J Nat Prod, 2000).
Values after ≈ are worked out from the molar mass of the structure shown.

Legend:
Saccharomyces cerevisiae [1] = experiment: Antimicrobial activity against Saccharomyces cerevisiae I353; format: functional
Saccharomyces cerevisiae [2] = experiment: Antimicrobial activity against Saccharomyces cerevisiae I138; format: functional
Saccharomyces cerevisiae [3] = experiment: Antimicrobial activity against Saccharomyces cerevisiae J140; format: functional
M109 = experiment: Cytotoxicity against mouse M109 cells; format: functional, cell-based
In short: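 In vitro antitumor cytotoxicity assay using the murine Madison lung carcinoma line M-109.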

| Compound | IC12 (Saccharomyces cerevisiae [1]) | IC12 (Saccharomyces cerevisiae [2]) | IC12 (Saccharomyces cerevisiae [3]) | IC50 (M109) |
| --- | --- | --- | --- | --- |
| CC1(C)CC[C@]2(C(=O)O)CC[C@]3(C)C(=CC[C@@H]4[C@@]5(C)CC[C@H](O[C@@H]6O[C@H](CO)[C@@H](O)[C@H](O[C@@H]7O[C@H](CO)[C@@H](O)[C@H](O)[C@H]7O)[C@H]6O)[C@@](C)(CO)[C@@H]5CC[C@]43C)[C@@H]2C1 | 1000 µg/mL | 400 µg/mL | 600 µg/mL | 15.5 µg/mL (≈ 19.4 µM) |
| CC1(C)CC[C@]2(C(=O)O)CC[C@]3(C)C(=CC[C@@H]4[C@@]5(C)CC[C@H](O[C@@H]6O[C@H](CO)[C@@H](O)[C@H](O[C@@H]7O[C@H](CO)[C@@H](O)[C@H](O)[C@H]7O)[C@H]6O[C@@H]6O[C@H](CO)[C@@H](O)[C@H](O)[C@H]6O)C(C)(C)[C@@H]5CC[C@]43C)[C@@H]2C1 [ANCHUSOSID 2] | 270 µg/mL | 120 µg/mL | 200 µg/mL | – |
| CC1(C)CC[C@]2(C(=O)O)CC[C@]3(C)C(=CC[C@@H]4[C@@]5(C)CC[C@H](O[C@@H]6O[C@H](CO)[C@@H](O)[C@H](O)[C@H]6O[C@@H]6O[C@H](CO)[C@@H](O)[C@H](O)[C@H]6O)C(C)(C)[C@@H]5CC[C@]43C)[C@@H]2C1 [ACUTOSIDE A] | 110 µg/mL | 75 µg/mL | 130 µg/mL | 28.7 µg/mL (≈ 36.7 µM) |
| CC1(C)CC[C@]2(C(=O)O)CC[C@]3(C)C(=CC[C@@H]4[C@@]5(C)CC[C@H](O[C@@H]6O[C@H](CO)[C@@H](O)[C@H](O)[C@H]6O)[C@@](C)(CO)[C@@H]5CC[C@]43C)[C@@H]2C1 [Hederagenin-3-O-beta-D-glucopyranoside] | 280 µg/mL | 125 µg/mL | 200 µg/mL | – |
| CC1(C)CC[C@]2(C(=O)O)CC[C@]3(C)C(=CC[C@@H]4[C@@]5(C)CC[C@H](O[C@@H]6O[C@H](CO)[C@@H](O)[C@H](O[C@@H]7O[C@H](CO)[C@@H](O)[C@H](O)[C@H]7O)[C@H]6O[C@@H]6OC[C@@H](O)[C@H](O)[C@H]6O)C(C)(C)[C@@H]5CC[C@]43C)[C@@H]2C1 [SWARTZIATRIOSIDE] | 430 µg/mL | 120 µg/mL | 260 µg/mL | 24.3 µg/mL (≈ 26.6 µM) |
